Assay results reported in ChEMBL document CHEMBL1122702, “Radiohalogen-labeled imaging agents. 3. Compounds for measurement of brain blood flow by emission tomography” (J Med Chem, 1984).

Columns and labels:
Assay type in all cases: ADME, organism-based
[1] = species: Rattus norvegicus; experiment: The distribution of the 131 I-labeled compound at 30 min was evaluated in rat brain as Percent of injected dose per gram in the organ; conditions: in vivo, 0.5 h
Method in brief: (§1)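 Male Sprague-Dawley rats (200–300 g, free access to food and water), lightly ether-anesthetized and restrained, received a 0.2 mL saline tail-vein bolus of 10–20 μCi 131I-labeled compound. They were decapitated at the stated time, and organs were excised, weighed and gamma-counted. Percent injected dose was determined against a calibrated external standard made by serial dilution of the injectate. n = 1–4 rats.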

[2] = species: Rattus norvegicus; experiment: The distribution of the 131 I-labeled compound at 30 min was evaluated in rat heart as Percent of injected dose in the total organ; conditions: in vivo, 0.5 h; method in brief: as §1
[3] = species: Rattus norvegicus; experiment: The distribution of the 131 I-labeled compound at 30 min was evaluated in rat heart as Percent of injected dose per gram in the organ; conditions: in vivo, 0.5 h; method in brief: as §1
[4] = species: Rattus norvegicus; experiment: The distribution of the 131 I-labeled compound at 30 min was evaluated in rat kidney as Percent of injected dose in the total organ; conditions: in vivo, 0.5 h; method in brief: as §1
[5] = species: Rattus norvegicus; experiment: The distribution of the 131 I-labeled compound at 30 min was evaluated in rat kidney as Percent of injected dose per gram in the organ; conditions: in vivo, 0.5 h; method in brief: as §1
[6] = species: Rattus norvegicus; experiment: The distribution of the 131 I-labeled compound at 30 min was evaluated in rat liver as Percent of injected dose in the total organ; conditions: in vivo, 0.5 h; method in brief: as §1
[7] = species: Rattus norvegicus; experiment: The distribution of the 131 I-labeled compound at 30 min was evaluated in rat liver as Percent of injected dose per gram in the organ; conditions: in vivo, 0.5 h; method in brief: as §1
[8] = species: Rattus norvegicus; experiment: The distribution of the 131 I-labeled compound at 30 min was evaluated in rat lung as Percent of injected dose per gram in the organ; conditions: in vivo, 0.5 h; method in brief: as §1
[9] = species: Rattus norvegicus; experiment: The distribution of the 131 I-labeled compound at 5 min was evaluated in rat brain as Percent of injected dose in the total organ; conditions: in vivo; method in brief: as §1
[10] = species: Rattus norvegicus; experiment: The distribution of the 131 I-labeled compound at 5 min was evaluated in rat brain as Percent of injected dose per gram in the organ; conditions: in vivo; method in brief: as §1
[11] = species: Rattus norvegicus; experiment: The distribution of the 131 I-labeled compound at 5 min was evaluated in rat heart as Percent of injected dose in the total organ; conditions: in vivo; method in brief: as §1
[12] = species: Rattus norvegicus; experiment: The distribution of the 131 I-labeled compound at 5 min was evaluated in rat heart as Percent of injected dose per gram in the organ; conditions: in vivo; method in brief: as §1
[13] = species: Rattus norvegicus; experiment: The distribution of the 131 I-labeled compound at 5 min was evaluated in rat kidney as Percent of injected dose in the total organ; conditions: in vivo; method in brief: as §1
[14] = species: Rattus norvegicus; experiment: The distribution of the 131 I-labeled compound at 5 min was evaluated in rat kidney as Percent of injected dose per gram in the organ; conditions: in vivo; method in brief: as §1
[15] = species: Rattus norvegicus; experiment: The distribution of the 131 I-labeled compound at 5 min was evaluated in rat liver as Percent of injected dose in the total organ; conditions: in vivo; method in brief: as §1
[16] = species: Rattus norvegicus; experiment: The distribution of the 131 I-labeled compound at 5 min was evaluated in rat liver as Percent of injected dose per gram in the organ; conditions: in vivo; method in brief: as §1
[17] = species: Rattus norvegicus; experiment: The distribution of the 131 I-labeled compound at 5 min was evaluated in rat lung as Percent of injected dose per gram in the organ; conditions: in vivo; method in brief: as §1
[18] = species: Rattus norvegicus; experiment: The distribution of the 131 I-labeled compound at 30 min was evaluated in rat blood as Percent of injected dose per gram in the organ; conditions: in vivo, 0.5 h; method in brief: as §1
[19] = species: Rattus norvegicus; experiment: Ratio of distribution of the [131I]-labeled compound at 30 min in rat brain over uptake in blood; conditions: 0.5 h
Method in brief: (§2)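 Male Sprague-Dawley rats (200–300 g, fed ad libitum), ether-anesthetized, got a tail-vein bolus of 0.2 mL saline containing 10–20 μCi 131I compound and were decapitated at the stated time. Organs were weighed and gamma-counted against a serially diluted external standard. Organ/blood ratio was calculated from % dose per gram of organ. Animal numbers per time point were 1–4.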

[20] = species: Rattus norvegicus; experiment: Ratio of distribution of the [131I]-labeled compound at 30 min in rat heart over uptake in blood; conditions: other tissue, 0.5 h; method in brief: as §2
[21] = species: Rattus norvegicus; experiment: Ratio of distribution of the [131I]-labeled compound at 30 min in rat liver over uptake in blood; conditions: other tissue, 0.5 h; method in brief: as §2
[22] = species: Rattus norvegicus; experiment: Ratio of distribution of the [131I]-labeled compound at 30 min in rat lung over uptake in blood; conditions: other tissue, 0.5 h; method in brief: as §2
[23] = species: Rattus norvegicus; experiment: Ratio of distribution of the [131I]-labeled compound at 5 min in rat brain over uptake in blood; method in brief: as §2
[24] = species: Rattus norvegicus; experiment: Ratio of distribution of the [131I]-labeled compound at 5 min in rat heart over uptake in blood; conditions: other tissue; method in brief: as §2
[25] = species: Rattus norvegicus; experiment: Ratio of distribution of the [131I]-labeled compound at 5 min in rat liver over uptake in blood; conditions: other tissue; method in brief: as §2
[26] = species: Rattus norvegicus; experiment: Ratio of distribution of the [131I]-labeled compound at 5 min in rat lung over uptake in blood; conditions: other tissue; method in brief: as §2
[27] = species: Rattus norvegicus; experiment: The distribution of the 131 I-labeled compound at 5 min was evaluated in rat blood as Percent of injected dose per gram in the organ; conditions: in vivo; method in brief: as §1
[28] = species: Rattus norvegicus; experiment: The distribution of the 131 I-labeled compound at 30 min was evaluated in rat brain as Percent of injected dose in the total organ; conditions: in vivo, 0.5 h; method in brief: as §1
[29] = species: Rattus norvegicus; experiment: Ratio of distribution of the [131I]-labeled compound at 30 min in rat kidney over uptake in blood; conditions: other tissue, 0.5 h; method in brief: as §2
[30] = species: Rattus norvegicus; experiment: Ratio of distribution of the [131I]-labeled compound at 5 min in rat kidney over uptake in blood; conditions: other tissue; method in brief: as §2

SMILES	Dose [1] [%]	Dose [2] [%]	Dose [3] [%]	Dose [6] [%]	Dose [7] [%]	Dose [8] [%]	Dose [9] [%]	Dose [10] [%]	Dose [11] [%]	Dose [12] [%]	Dose [15] [%]	Dose [16] [%]	Dose [17] [%]	Dose [18] [%]	Ratio [19]	Ratio [20]	Ratio [21]	Ratio [22]	Ratio [23]	Ratio [24]	other results
CCN(CC)C(C)Cc1cc(OC)c(I)cc1OC (centres undefined)	0.13	0.2	0.14	4.3	0.32	1.2	0.78	0.39	0.4	0.35	6	0.46	2	0.06	4.3	2.3	8.1	20	5.6	5	Dose [4]: 1.1%; Dose [5]: 0.39%; Dose [13]: 1.8%; Dose [14]: 0.69%; Ratio [25]: 5.5; Ratio [26]: 29; Dose [27]: 0.07%; Dose [28]: 0.26%
CNC(C)Cc1cc(OC)c(I)cc1OC (centres undefined)	0.62	0.32	0.53	11	1.8	3.2	0.97	0.57	0.65	0.93	5.3	0.76	5.9	0.28	2.2	1.9	6.4	11.4	4.1	6.6	Ratio [25]: 5.4; Ratio [26]: 42; Dose [27]: 0.14%; Dose [28]: 1%
COc1cc(CC(C)NC(C)C)c(OC)cc1I (centres undefined)	0.3	0.29	0.44	6	1.2	2.8	1.2	0.66	0.79	1.2	7.2	1.1	7.7	0.23	1.3	1.9	5.2	12	2.6	4.8	Ratio [25]: 4.4; Ratio [26]: 31; Dose [27]: 0.25%; Dose [28]: 0.52%
COc1cc(CC(C)N(C)C)c(OC)cc1I (centres undefined)	0.55	0.28	0.26	12	0.89	1.7	3.4	1.8	1.1	0.8	16	1.1	3.1	0.11	5	2.4	8.1	15	9	4	Dose [4]: 2.4%; Dose [5]: 0.9%; Dose [13]: 6.8%; Dose [14]: 2.4%; Ratio [29]: 8.4; Ratio [30]: 5.5; Ratio [25]: 5.5; Ratio [26]: 16; Dose [27]: 0.2%; Dose [28]: 1.1%
COc1cc(CC(C)N(C)C(C)C)c(OC)cc1I (centres undefined)	0.05	0.24	0.19	4.6	0.32	0.38	0.23	0.12	0.39	0.34	10	0.76	0.53	0.53	0.09	0.36	0.6	0.72	0.24	0.68	Dose [4]: 1.1%; Dose [5]: 0.38%; Dose [13]: 1.5%; Dose [14]: 0.53%; Ratio [29]: 0.72; Ratio [30]: 1.1; Ratio [25]: 1.6; Ratio [26]: 1.1; Dose [27]: 0.5%; Dose [28]: 0.1%
COc1cc(CC(C)NCCCN(C)C)c(OC)cc1I (centres undefined)	0.02	1.6	1.5	7.7	0.55	5.4	0.05	0.03	1.9	1.8	11	0.66	3.8	0.07	0.3	21	7.8	77	0.3	17	Dose [4]: 5.7%; Dose [5]: 2%; Dose [13]: 57%; Dose [14]: 2%; Ratio [29]: 29; Ratio [30]: 16; Ratio [25]: 6; Ratio [26]: 34; Dose [27]: 0.11%; Dose [28]: 0.04%
COc1cc(CC(C)NCc2ccccc2)c(OC)cc1I (centres undefined)	0.5	0.34	0.5	5.4	0.95	5	1.1	0.64	0.77	1.1	4	0.72	8.3	0.2	2.5	2.5	4.7	25	5.3	9.2	Ratio [25]: 6; Ratio [26]: 69; Dose [27]: 0.12%; Dose [28]: 0.9%
CCCCCCNC(C)Cc1cc(OC)c(I)cc1OC (centres undefined)	0.57	0.25	0.36	9.4	1.6	4.3	0.63	0.37	1.5	2.1	4.6	0.58	7.5	0.17	3.4	2.1	9.4	25	2.3	13	Ratio [25]: 5.4; Ratio [26]: 47; Dose [27]: 0.16%; Dose [28]: 0.97%
COc1cc(CC(C)NN)c(OC)cc1I (centres undefined)	0.08	0.15	1.2	5	0.29	0.26	0.72	0.37	0.4	0.46	12	1.3	0.87	0.17	0.5	7.1	1.7	1.5	1	1.9	Dose [4]: 1.5%; Dose [5]: 0.77%; Dose [13]: 2.2%; Dose [14]: 1.2%; Ratio [29]: 4.5; Ratio [30]: 3.3; Ratio [25]: 3.6; Ratio [26]: 2.4; Dose [27]: 0.36%; Dose [28]: 0.14%
